# NSD2 inh: NSD2 histone methyltransferase inhibitors, primary screen, biochemical, AlphaScreen, single concentration, set 2; Histone-lysine N-methyltransferase NSD2 (Homo sapiens), O96028; NSD2 peptide methylation, 120 min; inhibition, % at 12.5 µM; hit rate 0.54% among 310,000; AID 743445, 2014; in the data active means inhibition above about 50%
# SR-BI DiI-HDL act: activators of SR-BI mediated DiI-HDL uptake, primary screen, ldlA[mSR-BI] CHO cells, DiI fluorescence; 3 h; 100 = double the neutral-control signal; activation, % at 12.5 µM; hit rate 0.096% among 320,000;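 active means mean replicate activation of at least 60% and every replicate at or above 60%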;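 further: 0% = median plate neutral-control signal and 100% = twice that signal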
#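 Test system: SR-BI-overexpressing, LDLR-lacking CHO cells; Also added: labelled HDL, 10 µg/mL; Measured by: bottom-read cell fluorescence after medium removal, ex 550/em 595 nm; Timing: 3 h uptake period with compound, 37 °C; Buffer or medium: F12, 0.5% BSA, 25 mM HEPES; Doses: single compound concentration, delivered by pin transfer.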
# XiGFP reactiv: activators of inactive X chromosome reactivation, primary screen, imaging, XiGFP fibroblasts, GFP high-content imaging, set 2; hit rate 0.055% among 360,000; XiGFP mouse fibroblasts, % GFP-positive cells imaging, 3 d; cells co-treated with 5-aza-dC sensitizer; scaled so ellipticine positive control = 100%; AID 743238, 2013; activation, % at 7.58 µM;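 active means mean normalized replicate activation at least 10% and every replicate at or above 10%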;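 further: 0% = median of on-plate neutral control wells and 100% = ellipticine 6 µM median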
#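 Material: XiGFP fibroblasts, SV40-immortalized. Buffer or medium: DMEM plus 5-aza-dC sensitizer. Compound: single concentration per compound, delivered by pin transfer. Times: 3 days compound exposure. Controls: ellipticine 6 µM.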
# HGIII-sPLA2 inh: human group III sPLA2 inhibitors, primary screen, biochemical, QFRET, BODIPY PC-A2 liposome substrate; Group 3 secretory phospholipase A2 (Homo sapiens), Q9NZ20; QFRET BODIPY PC-A2 liposome hydrolysis, fluorescence; inhibition, % at 12.2 µM; hit rate 0.56% among 370,000;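 active means inhibition above mean plus 3 SD of compounds lying within the high and low control bounds, cut at about 19% in these data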;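 further: 0% = median of test compound wells and 100% = no enzyme DMSO wells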
# ARNT TACC3 PPI: disruptors of ARNT/TACC3 protein interaction, primary screen, biochemical, AlphaScreen, single concentration; AlphaScreen His-ARNT PAS-B/GST-TACC3 binding, luminescence; TACC3 fragment carries E629A point mutation; inhibition, % at 9.99 µM; hit rate 0.66% among 390,000;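 active means mean inhibition of replicates at least 50% and at least half of replicates each reaching 50%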;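 further: 0% = complete ARNT plus TACC3 wells and 100% = ARNT alone without TACC3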
# SR-BI HDL uptake: inhibitors of SR-BI mediated HDL lipid uptake, primary screen, ldlA[mSR-BI] cells, fluorescence, single point. ldlA[mSR-BI] CHO cells, DiI-HDL uptake fluorescence, 3 h. inhibition, % at 12.5 µM. AID 488896, 2010. Scavenger receptor class B member 1 (Mus musculus), Q61009. hit rate 0.96% among 320,000;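 active means mean replicate inhibition of at least 70% and a set share of replicates each scoring 70 or more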;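 further: 0% = median of neutral control wells and 100% = median of positive control wells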
# Target sequence (Q61009 whole entry, looked up): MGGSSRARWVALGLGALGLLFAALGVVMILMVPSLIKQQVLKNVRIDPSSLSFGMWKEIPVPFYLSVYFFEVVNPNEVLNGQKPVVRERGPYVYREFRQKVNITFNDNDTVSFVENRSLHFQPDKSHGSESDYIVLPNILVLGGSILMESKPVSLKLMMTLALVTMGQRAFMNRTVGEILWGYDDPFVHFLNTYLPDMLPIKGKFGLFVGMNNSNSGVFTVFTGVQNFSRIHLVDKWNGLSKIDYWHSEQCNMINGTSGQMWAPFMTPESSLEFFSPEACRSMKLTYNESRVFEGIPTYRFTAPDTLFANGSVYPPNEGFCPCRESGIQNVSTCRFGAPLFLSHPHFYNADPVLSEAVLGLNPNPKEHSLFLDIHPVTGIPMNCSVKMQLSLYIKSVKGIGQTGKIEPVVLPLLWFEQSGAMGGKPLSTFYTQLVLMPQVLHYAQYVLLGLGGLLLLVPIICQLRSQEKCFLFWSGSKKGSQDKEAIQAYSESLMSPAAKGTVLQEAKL
# ARNT Alpha ctr: AlphaScreen signal interference compounds, dose response, artefact control for ARNT-TACC3 interaction inhibitor project, biochemical, luminescence, cherry-pick; AID 651705, 2012; His-ARNT PASB-GST AlphaScreen artifact counter-screen; hit rate 50% among 1,200; shares compounds with ARNT TACC3 PPI; AC50, µM (highest dose often 68 µM), inactives show top-dose activity change, negative = signal decrease;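 active means every separate test run was called active for a drop in luminescence, with AC50 within twice the top valid dose, actives reach about 71 µM in these data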
# Numbers without * were called inactive; ? = inconclusive; nt = no result given; + = active, no number; [ ] = dose if it differs, or a comment. An excerpt weighted towards active compounds, which were near 2% of everything screened.
SMILES,NSD2 inh,SR-BI DiI-HDL act,XiGFP reactiv,HGIII-sPLA2 inh,ARNT TACC3 PPI,SR-BI HDL uptake,ARNT Alpha ctr
COc1cc(-c2nnc(-c3cccs3)o2)cc(OC)c1OC,0,-23,nt,7,-6,42,nt
O=C(CSc1ccc(-c2ccccn2)nn1)Nc1cccc(F)c1,3,-17,0,-2,74*,17,12µM*
CC(=O)c1cccc(-c2ccc3c(=O)[nH]c(Nc4ccccc4)cc3c2)c1,nt,-50,0,-6,33*,50,-21%
O=C1CSC(c2cccc([N+](=O)[O-])c2)N1CCN1CCCCC1 (configuration not stated),1,12,0,2,4,-12,nt
Nc1cc2cccnc2cc1Cl,36,?,0,-3,53*,-134,-13%
COc1cc(C)c(C(=O)CC(=O)c2c(C)cc(OC)cc2C)c(C)c1,-8,nt,0,-6,nt,nt,nt
Cc1cccc(CNc2nc(-c3ccccn3)nnc2-c2ccccc2)c1,nt,nt,nt,nt,nt,nt,2.1µM*
CCCCN(CC)c1nc(N)c2c(N)nc(OCC)cc2c1C#N,22,-20,nt,-6,10*,20,-11%
O=C(NCCCn1ccnc1)c1ccc(Cl)cc1[N+](=O)[O-],2,23,0,-3,nt,-23,nt
CCC(=O)NC(c1ccc(C)cc1)c1cc([N+](=O)[O-])c2cccnc2c1O (configuration not stated),-1,6,0,8,58*,-6,11µM*
CCOC(=O)CCCCC(=O)c1[nH]c(=O)[nH]c1C[n+]1ccc(C)cc1,1,15,0,-1,8,-15,nt
COc1ccc(S(=O)(=O)N2CCCC2C(=O)Nc2nccs2)cc1 (configuration not stated),-3,17,nt,11,-3,-17,nt
N#C/C(=C\c1ccc(-c2ccccc2)cc1)c1nc(-c2ccco2)cs1,1,17,0,16,4,-17,nt
O=C(N[C@H]1CC[C@H](CCn2cc(-c3ccccn3)nn2)O[C@@H]1CO)c1ccncc1,nt,nt,1,nt,65*,nt,48µM*
Cc1ccc(/C=C/C(=O)Nc2ccc(Oc3ccccc3)cc2)o1,4,-24,0,2,0,24,nt
CCCC(=O)NC(=S)Nc1c(C)cc(Br)cc1C,9,7,nt,11,0,-7,nt
CCOc1ncccc1C(=O)OC(C)C(=O)NC1CCCCC1 (configuration not stated),0,1,0,4,3,-1,nt
N#Cc1ccc2[nH]cc(CCO)c2c1,nt,18,0,3,nt,-18,nt
O=C(CCc1ccccc1)Nc1nnc(-c2ccccn2)o1,-1,27,0,4,52*,-27,-6%
CC1CCCN(C(=O)C2CCN(CCCc3ccccc3)CC2)C1 (configuration not stated),nt,nt,nt,-3,nt,nt,nt
O=C(COc1ccc(Cl)cc1)Nc1nnc(-c2ccco2)o1,-2,-25,0,-1,25*,25,-31%
CC1=NN(c2ccccc2C)C(=O)C1,1,8,0,-1,+,-8,-3%
Cc1ccccc1Oc1nc(-c2ccccn2)nc2ccccc12,1,-7,0,5,51*,7,-21%
C=CCSc1nnc(-c2cccc3ccccc23)o1,nt,8,0,4,57*,-8,34µM*
N#Cc1ccc(CC(=O)c2ccccc2)[nH]c1=O,4,1,0,-25,+,-1,-12%
SMILES,NSD2 inh,SR-BI DiI-HDL act,XiGFP reactiv,HGIII-sPLA2 inh,ARNT TACC3 PPI,SR-BI HDL uptake,ARNT Alpha ctr
CCOC(=O)Nc1sc(C(=O)N(CC)CC)c(C)c1C(=O)OCC,4,-8,nt,-3,-4,8,nt
O=C(COc1ccc([N+](=O)[O-])cc1)Nc1cccc2nsnc12,-1,14,0,3,3,-14,nt
Cn1nnnc1SCCNC(=O)C1CCC(=O)N(Cc2ccc(Cl)cc2)C1 (configuration not stated),1,2,0,-2,-10,-2,nt
CC(C)NC(=O)Nc1cccc2c1O[C@H](CN(C)C(=O)Nc1ccc(C(F)(F)F)cc1)[C@@H](C)CN([C@@H](C)CO)C2=O,nt,nt,-1,nt,+,nt,-7%[42 µM]
N#CCC(=O)N/N=C\c1ccccc1OC/C=C/c1ccccc1,-2,-24,0,-16,64*,24,55µM*
Cc1csc(NC(=O)CSc2ccc(-c3ccccn3)nn2)n1,-36,nt,0,9,61*,nt,16µM*
O=C(NCc1ccc(F)cc1)c1cc(C2CCCCN2S(=O)(=O)c2cccs2)on1 (configuration not stated),-5,nt,0,-3,nt,nt,nt
Oc1ccc(CNC2CCc3ccccc32)c2cccnc12 (configuration not stated),nt,nt,nt,nt,nt,nt,3.2µM*
O=C(NCCCn1ccnc1)c1cc2cc([N+](=O)[O-])ccc2oc1=O,1,21,1,15,54*,-21,3%
O=C(Nc1nnc(-c2ccccc2)s1)c1cc(-c2ccccc2)on1,nt,nt,nt,nt,nt,nt,-7%[38 µM]
C[C@H](NC(=O)C[C@H]1CC[C@H](NC(=O)Cc2ccccn2)[C@@H](CO)O1)c1ccccc1,nt,nt,5,nt,1,nt,nt
C[C@@H]1CN([C@H](C)CO)C(=O)Cc2cc(NC(=O)c3ccncc3)ccc2O[C@@H]1CN(C)C,nt,nt,2,nt,-7,nt,nt
Cc1nnc(-c2ccccc2)c(=O)n1/N=C/c1c(O)ccc2ccccc12,8,-120,nt,-41,62*,120*,64µM*
CC(C)(C)c1ccc(C(=O)Nc2cccc3ncccc23)cc1,2,-21,0,3,16,21,nt
C[C@@H]1CCCCO[C@@H](CN(C)C(=O)Nc2cccc3ccccc23)[C@H](C)CN([C@@H](C)CO)C(=O)c2cc(NS(=O)(=O)c3cn(C)cn3)ccc2O1,nt,nt,0,nt,55*,nt,10µM*
CCc1ccc(C(=O)/C=C/c2ccc([N+](=O)[O-])o2)cc1,-3,-13,nt,0,-8,13,nt
COc1ccccc1NC(=O)Cn1nc(C)n2cccc2c1=O,0,13,0,8,9,-13,nt
